According to ChEMBL document CHEMBL1142981, “Identification and synthesis of a novel selective partial PPARdelta agonist with full efficacy on lipid metabolism in vitro and in vivo” (J Med Chem, 2007):

Assays:
[1] = tested on: L6; experiment: Effect on increase in fatty acid oxidation in rat L6 cells relative to GW-501516; format: functional; design: concentration or dose not given beside the values
Outline: (§1)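 Rat L6 myoblasts differentiated 5 days in 2% serum, then treated 42 h with compound (refreshed at 24 h), followed by 6 h with 0.4 mM palmitate containing [9,10-3H]-palmitic acid on 2% fatty-acid-free BSA. Stopped with 10% TCA; released 3H-H2O collected by overnight equilibration at 50 °C and counted.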

[2] = Plasma Cmax in Sprague-Dawley rat at 0.43 mg/kg, po; format: ADME, organism-based; design: dose 0.43 mg/kg, route oral
Outline: (§2)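 Male SD rats received a single p.o. or i.v. dose (n = 8 per route) in 5% ethanol, 10% HPCD and phosphate buffer, pH 7.5-8.0. At 5, 15, 30, 60, 90, 120, 240 and 360 min one rat was sacrificed per time point. EDTA plasma was assayed by high turbulence LC-MS/MS. Cmax and bioavailability were taken from oral dosing; volume of distribution is at steady state.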

[3] = Half life in Sprague-Dawley rat at 0.43 mg/kg, po; format: ADME, organism-based; design: dose 0.43 mg/kg, route oral; details: in vivo
Outline: (§3)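 Male SD rats dosed once i.v. or p.o. (n = 8 per route), vehicle 5% ethanol, 10% HPCD, phosphate buffer pH 7.5-8.0. One animal sacrificed at each of 5, 15, 30, 60, 90, 120, 240 and 360 min; EDTA plasma analysed by high turbulence LC-MS/MS. Each data point represents one animal.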

[4] = molecular target: T1, Peroxisome proliferator-activated receptor alpha (Homo sapiens, UniProt Q07869); experiment: Activity at human liver PPAR alpha expressed in HEK293 cells by PPAR-GAL4 transactivation assay; format: cell-based
T1 sequence (Q07869 whole entry): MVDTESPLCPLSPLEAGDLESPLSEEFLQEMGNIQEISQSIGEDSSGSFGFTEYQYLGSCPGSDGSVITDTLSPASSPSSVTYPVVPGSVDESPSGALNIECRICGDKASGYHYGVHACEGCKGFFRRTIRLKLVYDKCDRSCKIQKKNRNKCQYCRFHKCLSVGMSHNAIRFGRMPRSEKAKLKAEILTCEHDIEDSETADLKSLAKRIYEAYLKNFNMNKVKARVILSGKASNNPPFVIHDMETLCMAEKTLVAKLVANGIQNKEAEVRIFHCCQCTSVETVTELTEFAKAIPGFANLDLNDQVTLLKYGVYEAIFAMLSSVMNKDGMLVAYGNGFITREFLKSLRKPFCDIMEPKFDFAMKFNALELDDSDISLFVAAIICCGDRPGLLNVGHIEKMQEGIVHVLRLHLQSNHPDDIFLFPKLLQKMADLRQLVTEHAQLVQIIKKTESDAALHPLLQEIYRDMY

[5] = molecular target: T2, Peroxisome proliferator-activated receptor delta (Homo sapiens, UniProt Q03181)
T2 sequence (Q03181 whole entry): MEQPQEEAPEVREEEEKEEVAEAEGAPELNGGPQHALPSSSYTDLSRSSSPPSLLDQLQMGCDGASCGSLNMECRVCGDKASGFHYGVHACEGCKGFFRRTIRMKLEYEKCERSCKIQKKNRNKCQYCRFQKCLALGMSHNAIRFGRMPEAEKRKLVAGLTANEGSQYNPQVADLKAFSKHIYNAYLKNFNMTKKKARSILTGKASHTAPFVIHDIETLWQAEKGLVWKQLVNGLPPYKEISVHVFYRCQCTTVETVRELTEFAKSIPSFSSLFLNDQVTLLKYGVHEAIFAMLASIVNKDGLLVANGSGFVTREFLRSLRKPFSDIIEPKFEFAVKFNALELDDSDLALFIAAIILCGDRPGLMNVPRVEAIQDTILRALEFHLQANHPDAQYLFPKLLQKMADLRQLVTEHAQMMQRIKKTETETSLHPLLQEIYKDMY

[6] = Clearance in Sprague-Dawley rat at 0.20 mg/kg, iv; format: ADME, organism-based; design: dose 0.2 mg/kg, route intravenous; details: in vivo, 0.2 mg/kg; outline: as §3
[7] = tested on: L6; experiment: Effect on fatty acid oxidation in rat L6 cells; format: functional, cell-based; outline: as §1
[8] = Volume of distribution in Sprague-Dawley rat at 0.20 mg/kg, iv; format: ADME, organism-based; design: dose 0.2 mg/kg, route intravenous; details: in vivo, 0.2 mg/kg, read-out: Vss; outline: as §2
[9] = molecular target: T3, Peroxisome proliferator-activated receptor alpha (Homo sapiens) (UniProt Q07869); experiment: Activity at human liver PPAR alpha expressed in HEK293 cells by GAL4 transactivation assay relative to NNC61-4655; format: cell-based
T3 sequence (whole entry): T1 sequence (Q07869 whole entry)

[10] = Plasma Cmax in Sprague-Dawley rat at 0.45 mg/kg, po; format: ADME, organism-based; design: dose 0.45 mg/kg, route oral
Outline: (§4)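 Male SD rats, single oral dose in 5% ethanol/10% HPCD/phosphate buffer pH 7.5-8.0, n = 8. One animal was killed at each of 5, 15, 30, 60, 90, 120, 240 and 360 min. EDTA plasma was analysed by turbulent-flow LC-MS/MS. Cmax, half-life and oral bioavailability were taken from the plasma curves, with bioavailability using a parallel i.v. arm.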

[11] = Half life in Sprague-Dawley rat at 0.45 mg/kg, po; format: ADME, organism-based; design: dose 0.45 mg/kg, route oral; details: in vivo; outline: as §4
[12] = molecular target: T4, Peroxisome proliferator-activated receptor gamma (Homo sapiens, UniProt P37231); format: cell-based, HEK293
T4 sequence (P37231 whole entry): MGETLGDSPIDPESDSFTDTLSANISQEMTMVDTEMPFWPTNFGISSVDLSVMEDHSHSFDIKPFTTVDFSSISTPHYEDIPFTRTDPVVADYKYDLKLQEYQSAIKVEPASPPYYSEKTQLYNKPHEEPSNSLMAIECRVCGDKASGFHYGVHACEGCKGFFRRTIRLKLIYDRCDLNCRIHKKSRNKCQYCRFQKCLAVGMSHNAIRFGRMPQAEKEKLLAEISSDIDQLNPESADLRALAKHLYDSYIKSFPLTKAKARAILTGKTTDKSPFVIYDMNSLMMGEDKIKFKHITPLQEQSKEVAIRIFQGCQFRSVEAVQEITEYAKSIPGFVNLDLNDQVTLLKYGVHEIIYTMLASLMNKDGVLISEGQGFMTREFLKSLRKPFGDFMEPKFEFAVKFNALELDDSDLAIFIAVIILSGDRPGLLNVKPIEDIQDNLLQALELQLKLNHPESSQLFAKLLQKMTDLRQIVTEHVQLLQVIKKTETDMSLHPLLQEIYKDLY

[13] = Oral bioavailability in Sprague-Dawley rat at 2.35 mg/kg; format: ADME, organism-based; details: in vivo; outline: as §2
[14] = Volume of distribution in Sprague-Dawley rat at 1.18 mg/kg, iv; format: ADME, organism-based; design: dose 1.18 mg/kg, route intravenous; details: in vivo, read-out: Vss; outline: as §2
[15] = Half life in Sprague-Dawley rat at 2.35 mg/kg, po; format: ADME, organism-based; design: dose 2.35 mg/kg, route oral; details: in vivo; outline: as §3
[16] = Clearance in Sprague-Dawley rat at 1.18 mg/kg, iv; format: ADME, organism-based; design: dose 1.18 mg/kg, route intravenous; details: in vivo; outline: as §3
[17] = Plasma Cmax in Sprague-Dawley rat at 2.35 mg/kg, po; format: ADME, organism-based; design: dose 2.35 mg/kg, route oral; outline: as §2
[18] = Volume of distribution in Sprague-Dawley rat at 1.08 mg/kg, iv; format: ADME, organism-based; design: dose 1.08 mg/kg, route intravenous; details: in vivo, read-out: Vss; outline: as §2
[19] = Clearance in Sprague-Dawley rat at 1.08 mg/kg, iv; format: ADME, organism-based; design: dose 1.08 mg/kg, route intravenous; details: in vivo; outline: as §3
[20] = Plasma Cmax in Sprague-Dawley rat at 2.29 mg/kg, po; format: ADME, organism-based; design: dose 2.29 mg/kg, route oral; outline: as §2
[21] = Oral bioavailability in Sprague-Dawley rat at 2.29 mg/kg; format: ADME, organism-based; details: in vivo; outline: as §2
[22] = Half life in Sprague-Dawley rat at 2.29 mg/kg, po; format: ADME, organism-based; design: dose 2.29 mg/kg, route oral; details: in vivo; outline: as §3

| SMILES | Activity [1] [%] | EC50 [4] [nM] | EC50 [5] [nM] | EC50 [7] [nM] | Efficacy [9] [%] | EC50 [12] [nM] | other results |
| --- | --- | --- | --- | --- | --- | --- | --- |
| O=C(O)Cc1ccc(OCC=C(c2ccc(Br)cc2)c2ccc(Br)cc2)cc1 | 62 | > 10000 | 1100 | 204 | > 14 |  | Cmax [2]: 252 ng/mL; half-life [3]: 7.45 h; clearance [6]: 6 mL/min/kg; Vd [8]: 1.4 L/kg |
| O=C(O)Cc1cccc(OCC=C(c2ccc(Br)cc2)c2ccc(Br)cc2)c1 | 78 | > 10000 | 830 | 224 | > 19 | > 10000 | Cmax [10]: 419 ng/mL; half-life [11]: 2.55 h |
| Cc1cc(SCC=C(c2ccc(Br)cc2)c2ccc(Br)cc2)ccc1OCC(=O)O | 75 | > 10000 | 17 | 3 | > 22 | > 10000 | bioavailability [13]: 95%; Vd [14]: 0.9 L/kg; half-life [15]: 2.52 h; clearance [16]: 10 mL/min/kg; Cmax [17]: 887 ng/mL |
| CCO[C@@H](Cc1ccc(OCC=C(c2ccc(Br)cc2)c2ccc(Br)cc2)cc1)C(=O)O |  | 390 | 540 |  | 93 | 590 | Vd [18]: 2.3 L/kg; clearance [19]: 21.4 mL/min/kg; Cmax [20]: 554 ng/mL; bioavailability [21]: 78%; half-life [22]: 1.42 h |
| CN(CCOc1ccc(CC2SC(=O)NC2=O)cc1)c1ccccn1 (stereo not given) [ROSIGLITAZONE] | 58 |  |  | 5000 | > 24 |  |  |
